Data from ChEMBL document CHEMBL4689842, “EUbOPEN Chemogenomics Library wave 1” (2021).

Tested on: HEK-293T
Test: Multiplex assay against HEK293T;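 for Population Tubulin-Different-Phenotype (%): share of the cells with healthy nuclei that show this phenotype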
Assay type: toxicity, cell-based
Conditions: human
Procedure, shortened: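 Imaging took place on a CQ1 microscope at 37°C and 5% CO2 once compound had been added to live cells stained at seeding with Hoechst33342, BioTracker Green Microtubule Cytoskeleton Dye, MitoTracker Red and Annexin V Alexa Fluor 680. CellPathfinder machine-learning gating classed cells as Hoechst high-intensity objects or normal cells, classed normal cells as having healthy, pyknosed or fragmented nuclei, and classed pyknosed cells as mitotic or apoptotic. Tubulin, mitochondrial-mass and membrane-permeability phenotypes are per cents of the healthy-nucleus cells.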

[1] = 12 h, 0 µM, compound concentration 0 uM, replicate 1
[2] = 12 h, 0 µM, compound concentration 0 uM, replicate 2
[3] = 12 h, 1 µM, compound concentration 1 uM, replicate 1
[4] = 12 h, 1 µM, compound concentration 1 uM, replicate 2
[5] = 24 h, 0 µM, compound concentration 0 uM, replicate 1
[6] = 24 h, 0 µM, compound concentration 0 uM, replicate 2
[7] = 24 h, 1 µM, compound concentration 1 uM, replicate 1
[8] = 24 h, 1 µM, compound concentration 1 uM, replicate 2
[9] = 12 h, 10 µM, compound concentration 10 uM, replicate 1
[10] = 12 h, 10 µM, compound concentration 10 uM, replicate 2
[11] = 24 h, 10 µM, compound concentration 10 uM, replicate 1
[12] = 24 h, 10 µM, compound concentration 10 uM, replicate 2
[13] = 48 h, 1 µM, compound concentration 1 uM, replicate 1
[14] = 48 h, 1 µM, compound concentration 1 uM, replicate 2
[15] = 48 h, 10 µM, compound concentration 10 uM, replicate 1
[16] = 48 h, 10 µM, compound concentration 10 uM, replicate 2

## CCNc1cc(N[C@H]2CC[C@H](O)CC2)nc(Nc2ccc3c(ccn3Cc3ccccc3)c2)n1
[1]
  Population Apoptotic (%): 42%
  Population Fragmented Nuclei (%): 21%
  Population Healthy Nuclei (%): 10%
  Population Hoechst High Intensity Objects (%): 21%
  Population Membrane Permeable-Phenotype (%): 16%
  Population Mitochondria Different-Phenotype (%): 41%
  Population Mitotic Cells (%): 57%
  Population Normal (%): 78%
  Population Pyknosed Nuclei (%): 67%
  Population Tubulin-Different-Phenotype (%): 50%
  Total Cell Count: 667
[2]
  Population Apoptotic (%): 29%
  Population Fragmented Nuclei (%): 3%
  Population Healthy Nuclei (%): 38%
  Population Hoechst High Intensity Objects (%): 6%
  Population Membrane Permeable-Phenotype (%): 1%
  Population Mitochondria Different-Phenotype (%): 83%
  Population Mitotic Cells (%): 70%
  Population Normal (%): 93%
  Population Pyknosed Nuclei (%): 58%
  Population Tubulin-Different-Phenotype (%): 97%
  Total Cell Count: 1155
[3]
  Population Apoptotic (%): 23%
  Population Fragmented Nuclei (%): 12%
  Population Healthy Nuclei (%): 54%
  Population Hoechst High Intensity Objects (%): 10%
  Population Mitochondria Different-Phenotype (%): 27%
  Population Mitotic Cells (%): 76%
  Population Normal (%): 89%
  Population Pyknosed Nuclei (%): 32%
  Population Tubulin-Different-Phenotype (%): 46%
  Total Cell Count: 618
[4]
  Population Apoptotic (%): 7%
  Population Fragmented Nuclei (%): 3%
  Population Healthy Nuclei (%): 85%
  Population Hoechst High Intensity Objects (%): 2%
  Population Membrane Permeable-Phenotype (%): 10%
  Population Mitochondria Different-Phenotype (%): 33%
  Population Mitotic Cells (%): 92%
  Population Normal (%): 97%
  Population Pyknosed Nuclei (%): 11%
  Population Tubulin-Different-Phenotype (%): 80%
  Total Cell Count: 1484
[5]
  Population Apoptotic (%): 59%
  Population Fragmented Nuclei (%): 26%
  Population Healthy Nuclei (%): 10%
  Population Hoechst High Intensity Objects (%): 19%
  Population Membrane Permeable-Phenotype (%): 5%
  Population Mitochondria Different-Phenotype (%): 51%
  Population Mitotic Cells (%): 40%
  Population Normal (%): 80%
  Population Pyknosed Nuclei (%): 63%
  Population Tubulin-Different-Phenotype (%): 53%
  Total Cell Count: 694
[6]
  Population Apoptotic (%): 37%
  Population Fragmented Nuclei (%): 2%
  Population Healthy Nuclei (%): 30%
  Population Hoechst High Intensity Objects (%): 8%
  Population Membrane Permeable-Phenotype (%): 2%
  Population Mitochondria Different-Phenotype (%): 91%
  Population Mitotic Cells (%): 62%
  Population Normal (%): 91%
  Population Pyknosed Nuclei (%): 66%
  Population Tubulin-Different-Phenotype (%): 96%
  Total Cell Count: 1176
[7]
  Population Apoptotic (%): 20%
  Population Fragmented Nuclei (%): 9%
  Population Healthy Nuclei (%): 76%
  Population Hoechst High Intensity Objects (%): 7%
  Population Membrane Permeable-Phenotype (%): 8%
  Population Mitochondria Different-Phenotype (%): 18%
  Population Mitotic Cells (%): 79%
  Population Normal (%): 92%
  Population Pyknosed Nuclei (%): 13%
  Population Tubulin-Different-Phenotype (%): 54%
  Total Cell Count: 703
[8]
  Population Apoptotic (%): 9%
  Population Fragmented Nuclei (%): 11%
  Population Healthy Nuclei (%): 83%
  Population Hoechst High Intensity Objects (%): 2%
  Population Membrane Permeable-Phenotype (%): 12%
  Population Mitochondria Different-Phenotype (%): 14%
  Population Mitotic Cells (%): 90%
  Population Normal (%): 97%
  Population Pyknosed Nuclei (%): 4%
  Population Tubulin-Different-Phenotype (%): 75%
  Total Cell Count: 2335

## O=C(Nc1ccc(-c2ccnc(Nc3ccc(N4CCOCC4)cc3)n2)cc1)[C@@H]1CCCN1
[3]
  Population Apoptotic (%): 46%
  Population Fragmented Nuclei (%): 9%
  Population Healthy Nuclei (%): 34%
  Population Hoechst High Intensity Objects (%): 11%
  Population Membrane Permeable-Phenotype (%): 2%
  Population Mitochondria Different-Phenotype (%): 77%
  Population Mitotic Cells (%): 53%
  Population Normal (%): 88%
  Population Pyknosed Nuclei (%): 56%
  Population Tubulin-Different-Phenotype (%): 50%
  Total Cell Count: 289
[4]
  Population Apoptotic (%): 13%
  Population Fragmented Nuclei (%): 2%
  Population Healthy Nuclei (%): 45%
  Population Hoechst High Intensity Objects (%): 4%
  Population Membrane Permeable-Phenotype (%): 12%
  Population Mitochondria Different-Phenotype (%): 19%
  Population Mitotic Cells (%): 86%
  Population Normal (%): 95%
  Population Pyknosed Nuclei (%): 51%
  Population Tubulin-Different-Phenotype (%): 30%
  Total Cell Count: 246
[9]
  Population Apoptotic (%): 54%
  Population Fragmented Nuclei (%): 16%
  Population Healthy Nuclei (%): 17%
  Population Hoechst High Intensity Objects (%): 18%
  Population Membrane Permeable-Phenotype (%): 0%
  Population Mitochondria Different-Phenotype (%): 96%
  Population Mitotic Cells (%): 45%
  Population Normal (%): 81%
  Population Pyknosed Nuclei (%): 65%
  Population Tubulin-Different-Phenotype (%): 100%
  Total Cell Count: 232
[10]
  Population Apoptotic (%): 27%
  Population Fragmented Nuclei (%): 12%
  Population Healthy Nuclei (%): 15%
  Population Hoechst High Intensity Objects (%): 4%
  Population Membrane Permeable-Phenotype (%): 12%
  Population Mitochondria Different-Phenotype (%): 62%
  Population Mitotic Cells (%): 72%
  Population Normal (%): 95%
  Population Pyknosed Nuclei (%): 72%
  Population Tubulin-Different-Phenotype (%): 91%
  Total Cell Count: 163
[7]
  Population Apoptotic (%): 51%
  Population Fragmented Nuclei (%): 10%
  Population Healthy Nuclei (%): 52%
  Population Hoechst High Intensity Objects (%): 12%
  Population Membrane Permeable-Phenotype (%): 1%
  Population Mitochondria Different-Phenotype (%): 75%
  Population Mitotic Cells (%): 48%
  Population Normal (%): 87%
  Population Pyknosed Nuclei (%): 36%
  Population Tubulin-Different-Phenotype (%): 51%
  Total Cell Count: 337
[8]
  Population Apoptotic (%): 17%
  Population Fragmented Nuclei (%): 3%
  Population Healthy Nuclei (%): 63%
  Population Hoechst High Intensity Objects (%): 3%
  Population Membrane Permeable-Phenotype (%): 6%
  Population Mitochondria Different-Phenotype (%): 21%
  Population Mitotic Cells (%): 82%
  Population Normal (%): 96%
  Population Pyknosed Nuclei (%): 32%
  Population Tubulin-Different-Phenotype (%): 46%
  Total Cell Count: 303
[11]
  Population Apoptotic (%): 57%
  Population Fragmented Nuclei (%): 18%
  Population Healthy Nuclei (%): 24%
  Population Hoechst High Intensity Objects (%): 12%
  Population Membrane Permeable-Phenotype (%): 1%
  Population Mitochondria Different-Phenotype (%): 98%
  Population Mitotic Cells (%): 42%
  Population Normal (%): 87%
  Population Pyknosed Nuclei (%): 56%
  Population Tubulin-Different-Phenotype (%): 98%
  Total Cell Count: 242
[12]
  Population Apoptotic (%): 32%
  Population Fragmented Nuclei (%): 7%
  Population Healthy Nuclei (%): 38%
  Population Hoechst High Intensity Objects (%): 4%
  Population Membrane Permeable-Phenotype (%): 7%
  Population Mitochondria Different-Phenotype (%): 56%
  Population Mitotic Cells (%): 67%
  Population Normal (%): 95%
  Population Pyknosed Nuclei (%): 53%
  Population Tubulin-Different-Phenotype (%): 88%
  Total Cell Count: 186
[13]
  Population Apoptotic (%): 48%
  Population Fragmented Nuclei (%): 10%
  Population Healthy Nuclei (%): 71%
  Population Hoechst High Intensity Objects (%): 7%
  Population Membrane Permeable-Phenotype (%): 3%
  Population Mitochondria Different-Phenotype (%): 31%
  Population Mitotic Cells (%): 51%
  Population Normal (%): 92%
  Population Pyknosed Nuclei (%): 17%
  Population Tubulin-Different-Phenotype (%): 33%
  Total Cell Count: 482
[14]
  Population Apoptotic (%): 10%
  Population Fragmented Nuclei (%): 4%
  Population Healthy Nuclei (%): 84%
  Population Hoechst High Intensity Objects (%): 3%
  Population Membrane Permeable-Phenotype (%): 4%
  Population Mitochondria Different-Phenotype (%): 6%
  Population Mitotic Cells (%): 90%
  Population Normal (%): 96%
  Population Pyknosed Nuclei (%): 10%
  Population Tubulin-Different-Phenotype (%): 25%
  Total Cell Count: 495
[15]
  Population Apoptotic (%): 49%
  Population Fragmented Nuclei (%): 22%
  Population Healthy Nuclei (%): 48%
  Population Hoechst High Intensity Objects (%): 8%
  Population Membrane Permeable-Phenotype (%): 4%
  Population Mitochondria Different-Phenotype (%): 84%
  Population Mitotic Cells (%): 50%
  Population Normal (%): 91%
  Population Pyknosed Nuclei (%): 29%
  Population Tubulin-Different-Phenotype (%): 95%
  Total Cell Count: 271
[16]
  Population Apoptotic (%): 36%
  Population Fragmented Nuclei (%): 10%
  Population Healthy Nuclei (%): 60%
  Population Hoechst High Intensity Objects (%): 5%
  Population Membrane Permeable-Phenotype (%): 10%
  Population Mitochondria Different-Phenotype (%): 38%
  Population Mitotic Cells (%): 63%
  Population Normal (%): 94%
  Population Tubulin-Different-Phenotype (%): 81%
  Total Cell Count: 246
